Results: article PMC8939876 (RSC Advances, 2019)

Tests used:
Type in all cases: cell-based
[1] = test system: Plasmodium falciparum D6 (CQ-sensitive); conditions: D6, read-out: In vitro activity (IC50 nM) D6
[2] = test system: Plasmodium falciparum Dd2 (MDR strain with Old World genetic background); conditions: DD2, read-out: In vitro activity (IC50 nM) Dd2
[3] = test system: Plasmodium falciparum 7G8 (MDR strain with New World genetic background); conditions: 7G8, read-out: In vitro activity (IC50 nM) 7G8
HepG2 cells = assay: HepG2 cytotoxicity assay; conditions: Homo sapiens, HepG2, read-out: Cytotoxicity (nM) vs. HepG2
How it was run: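 HepG2 cells kept in RPMI-1640 with 10% FBS (37 °C, 5% CO2) were seeded at 2 × 10^4/well and left to attach overnight. Test compound (10 mM DMSO stock) was serially diluted in medium and applied for 24–36 h. Cells then had fresh medium for 24 h more, then resazurin (final 10 μM) for 3 h. Fluorescence read at ex 560/em 590 nm. IC50 from nonlinear logistic regression.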

[4] = test system: panel of Plasmodium falciparum malaria parasites; conditions: for antimalarial activity against all tested strains (in words): D6, Dd2, 7G8 strains; for therapeutic index (the ratio of cytotoxicity to antimalarial therapeutic efficacy): HepG2 cytotoxicity vs antimalarial IC50

SMILES	IC50 [1] [nM]	IC50 [2] [nM]	IC50 [3] [nM]	CC50 (HepG2 cells) [nM]	antimalarial activity against all tested strains (in words) [4]	therapeutic index (the ratio of cytotoxicity to antimalarial therapeutic efficacy) [4]
COc1ccc2[nH]c3ccc(OC(F)(F)F)cc3c(=O)c2c1 [2o, 2-Methoxy-7-(trifluoromethoxy)acridin-9(10H)-one]	632	425	437	> 200000	–	–
CCN(CC)CCn1c2ccc([N+](=O)[O-])cc2c(=O)c2ccc(OC)cc21 [2l, 10-(2-(Diethylamino)ethyl)-6-methoxy-2-nitroacridin-9(10H)-one]	405	684	462	12300	–	–
O=C1C(O)=C([C@H]2CC[C@H](c3ccc(Cl)cc3)CC2)C(=O)c2ccccc21 [ATV, atovaquone, reference compound]	0.1	0.1	–	–	–	–
COc1ccc2[nH]c3c(OC(F)(F)F)cccc3c(=O)c2c1 [2q, 2-Methoxy-5-(trifluoromethoxy)acridin-9(10H)-one]	1490	1680	> 2500	> 200000	–	–
COc1ccc2[nH]c3ccc(Oc4ccc(Cl)cc4)cc3c(=O)c2c1 [2p, 2-(4-Chlorophenoxy)-7-methoxyacridin-9(10H)-one]	573	513	911	> 200000	–	–
COc1cccc2c(=O)c3cc(OC(F)(F)F)ccc3[nH]c12 [2v, 5-Methoxy-2-(trifluoromethoxy)acridin-9(10H)-one]	27.7	15.5	46.3	139000	excellent activity	high
O=c1c2cc(OCCCl)ccc2[nH]c2cc(F)cc(F)c12 [2u, 7-(2-Chloroethoxy)-1,3-difluoroacridin-9(10H)-one]	11.6	0.91	1.22	> 200000	excellent activity	high
COc1ccc2[nH]c3ccc(C#N)cc3c(=O)c2c1 [2r, 7-Methoxy-9-oxo-9,10-dihydroacridine-2-carbonitrile]	983	932	> 2500	> 200000	–	–
COc1ccc2c(=O)c3cc(S(=O)(=O)C(F)(F)F)ccc3[nH]c2c1 [2g, 6-Methoxy-2-((trifluoromethyl)sulfonyl)acridin-9(10H)-one]	11.6	11.6	22.2	> 200000	excellent activity	high
COc1ccc2c(=O)c3c(F)c(F)c(F)c(F)c3[nH]c2c1 [2n, 1,2,3,4-Tetrafluoro-6-methoxyacridin-9(10H)-one]	257	325	41.8	> 200000	–	–
COc1ccc2[nH]c3cc(F)cc(F)c3c(=O)c2c1 [2s, 1,3-Difluoro-7-methoxyacridin-9(10H)-one]	0.05	0.29	0.2	> 200000	excellent activity	high
Cc1ccc2[nH]c3ccc(OC(F)(F)F)cc3c(=O)c2c1 [2w, 2-Methyl-7-(trifluoromethoxy)acridin-9(10H)-one]	63.1	49.2	109	> 200000	–	–
COc1ccc2c(=O)c3cc(C#N)ccc3[nH]c2c1 [2i, 6-Methoxy-9-oxo-9,10-dihydroacridine-2-carbonitrile]	100	177	228	> 200000	–	–
COc1ccc2c(=O)c3cc(OC(F)(F)F)ccc3[nH]c2c1 [2d, 6-Methoxy-2-(trifluoromethoxy)acridin-9(10H)-one]	0.103	1.1	1.51	> 200000	excellent activity	high
COc1ccc2c(=O)c3cc(Oc4ccc(Cl)cc4)ccc3[nH]c2c1 [2e, 2-(4-Chlorophenoxy)-6-methoxyacridin-9(10H)-one]	8.84	11.7	13.5	> 200000	excellent activity	high
COc1ccc2c(=O)c3cc([N+](=O)[O-])ccc3[nH]c2c1 [2j, 6-Methoxy-2-nitroacridin-9(10H)-one]	84.1	98.1	35	> 200000	–	–
CCN(CC)CCCC(C)Nc1ccnc2cc(Cl)ccc12 (centres unmarked) [CQ, chloroquine, reference compound]	–	–	172	–	–	–
COc1ccc2[nH]c3c(F)c(F)c(F)c(F)c3c(=O)c2c1 [2t, 1,2,3,4-Tetrafluoro-7-methoxyacridin-9(10H)-one]	> 2500	1950	393	> 200000	–	–
O=c1c2cc(OC(F)(F)F)ccc2[nH]c2cc3ccccc3cc12 [2x, 2-(Trifluoromethoxy)benzo[b]acridin-12(5H)-one]	7.03	0.563	16.5	> 200000	excellent activity	high
COc1ccc2c(=O)c3cccc(OC(F)(F)F)c3[nH]c2c1 [2f, 3-Methoxy-5-(trifluoromethoxy)acridin-9(10H)-one]	782	753	1140	> 200000	–	–
